ChEMBL document CHEMBL3272019, “Synthesis and some properties and antitumor effects of the actinomycin lactam analog, (di(1-L-alpha, beta-diaminopropionic))actinomycin D1” (1976)
Values after ≈ are worked out from the molar mass of the structure shown. Active and inactive are the calls of the source. No cut-off for these calls is given here. Starred links: 1 amine or outer side, 2 acyl side, 3 side chain; linkers in the order of their positions; H or OH if unused. Positions of bridges follow the written chain, without caps; N, C: chain ends. Non-standard residues stand in square brackets, D forms with d. Residues, ends and D or L forms follow the SMILES beside them. Chains are numbered I, II in the order given. Actinocin(1to9) = Cc1c2oc3c(C)ccc(C(=O)[*:2])c3nc-2c(C(=O)[*:1])c(N)c1=O; NMeV = CN[C@H](C(=O)O)C(C)C; Sar = CNCC(=O)O

How the values were obtained:
Homo sapiens [1] = species: Homo sapiens; assay: Binding affinity to poly[d(DAP-A-T)] (unknown origin) at 14.3 uM by visible and near-UV CD spectrophotometry
Procedure, shortened: (§1)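 Visible and near-UV CD spectra of actinomycin D recorded free and with polynucleotide, in 0.01 M sodium phosphate pH 7.0 at about 23°, in 1-cm tandem cylindrical quartz cells. DNA levels were given as nucleotide phosphorus: PM2 0.54 mM, calf thymus 0.50 mM, poly[d(DAP-A-T)] 0.12 mM and poly[d(DAP-T)] 0.27 mM. Drug concentration was set from the 440 nm extinction coefficient (24450 M⁻¹ cm⁻¹).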

Homo sapiens [2] = species: Homo sapiens; assay: Binding affinity to poly[d(DAP-T)] (unknown origin) at 14.3 uM by visible and near-UV CD spectrophotometry; procedure, shortened: as §1
Calf thymus DNA = assay: Binding affinity to calf thymus DNA at 34.5 uM by visible and near-UV CD spectrophotometry; type: nucleic-acid assay; conditions: Bos taurus; procedure, shortened: as §1
[3] = tested on: Pseudoalteromonas phage PM2; assay: Binding affinity to bacteriophage PM2 DNA at 31 uM by visible and near-UV CD spectrophotometry; procedure, shortened: as §1
Bacillus subtilis = assay: Antibacterial activity against Bacillus subtilis Marburg assessed as growth inhibition; type: functional
Staphylococcus aureus = assay: Antibacterial activity against Penicillin-resistant Staphylococcus aureus assessed as growth inhibition; type: functional
Sarcina = assay: Antibacterial activity against Sarcina subflava assessed as growth inhibition; type: functional
L1210 [4] = assay: Antitumor activity against mouse L1210 cells allografted in BDF1 mouse assessed as mean survival time at 0.05 mg/kg/injection, ip administered daily for 9 days (reference value: 9.6 days); type: functional; conditions: route intraperitoneal
L1210 [5] = assay: Antitumor activity against mouse L1210 cells allografted in BDF1 mouse assessed as mean survival time at 0.3 mg/kg/injection, ip administered intermittently on days 1, 5 and 9 (reference value: 9.6 days); type: functional; conditions: route intraperitoneal
L1210 [6] = assay: Antitumor activity against mouse L1210 cells allografted in BDF1 mouse assessed as mean survival time at 0.4 mg/kg/injection, ip administered as single dose (reference value: 9.6 days); type: functional; conditions: route intraperitoneal
L1210 [7] = assay: Antitumor activity against mouse L1210 cells allografted in BDF1 mouse assessed as increase in life span at 0.05 mg/kg/injection, ip administered daily for 9 days; type: functional; conditions: 216 h, route intraperitoneal
L1210 [8] = assay: Antitumor activity against mouse L1210 cells allografted in BDF1 mouse assessed as increase in lifespan at 0.3 mg/kg/injection, ip administered intermittently on days 1, 5 and 9; type: functional; conditions: route intraperitoneal
L1210 [9] = assay: Antitumor activity against mouse L1210 cells allografted in BDF1 mouse assessed as increase in life span at 0.4 mg/kg/injection, ip administered as single dose; type: functional; conditions: route intraperitoneal
P388 [10] = assay: Antitumor activity against mouse P388 cells allografted in BDF1 mouse assessed as mean survival time at 0.05 mg/kg/injection, ip administered daily for 9 days (reference value: 10.5 days); type: functional; conditions: route intraperitoneal
Procedure, shortened: (§2)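 P388 leukaemia: 10⁶ cells implanted ip on day 0 into groups of eight male BDF mice. Dosing was ip daily on days 1–9, on days 1, 5 and 9, or as a single day-1 dose, over four- to fivefold dose ranges. Median survival time (range of deaths) and percent increase in life-span were recorded, with survivors/total counted at day 60.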

P388 [11] = assay: Antitumor activity against mouse P388 cells allografted in BDF1 mouse assessed as mean survival time at 0.3 mg/kg/injection, ip administered intermittently on days 1, 5 and 9 (reference value: 10.5 days); type: functional; conditions: route intraperitoneal; procedure, shortened: as §2
P388 [12] = assay: Antitumor activity against mouse P388 cells allografted in BDF1 mouse assessed as mean survival time at 0.4 mg/kg/injection, ip administered as single dose (reference value: 10.5 days); type: functional; conditions: route intraperitoneal; procedure, shortened: as §2
P388 [13] = assay: Antitumor activity against mouse P388 cells allografted in BDF1 mouse assessed as increase in life span at 0.05 mg/kg/injection, ip administered daily for 9 days measured on day 60; type: functional; conditions: route intraperitoneal; procedure, shortened: as §2
P388 [14] = assay: Antitumor activity against mouse P388 cells allografted in BDF1 mouse assessed as increase in life span at 0.3 mg/kg/injection, ip administered intermittently on days 1, 5 and 9 measured on day 60; type: functional; conditions: 1440 h, route intraperitoneal; procedure, shortened: as §2
P388 [15] = assay: Antitumor activity against mouse P388 cells allografted in BDF1 mouse assessed as increase in life span at 0.4 mg/kg/injection, ip administered as single dose measured on day 60; type: functional; conditions: 1440 h, route intraperitoneal; procedure, shortened: as §2
B16 [16] = assay: Antitumor activity against mouse B16 cells allografted in BDF1 mouse assessed as mean survival time at 0.025 mg/kg/injection, ip administered daily for 9 days (reference value: 28 days); type: functional; conditions: route intraperitoneal
Procedure, shortened: (§3)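 B16 melanoma in mice, standard screening method. Schedules were daily on days 1–9, on days 1, 5 and 9, or a single day-1 injection, each over a four- to fivefold dose range. Survival time (range of individual deaths) was recorded, percent increase in life-span computed against untreated controls, and survivors tallied.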

B16 [17] = assay: Antitumor activity against mouse B16 cells allografted in BDF1 mouse assessed as mean survival time at 0.3 mg/kg/injection, ip administered intermittently on days 1, 5 and 9 (reference value: 28 days); type: functional; conditions: route intraperitoneal; procedure, shortened: as §3
B16 [18] = assay: Antitumor activity against mouse B16 cells allografted in BDF1 mouse assessed as mean survival time at 0.4 mg/kg/injection, ip administered as single dose (reference value: 28 days); type: functional; conditions: route intraperitoneal; procedure, shortened: as §3
B16 [19] = assay: Antitumor activity against mouse B16 cells allografted in BDF1 mouse assessed as increase in life span at 0.025 mg/kg/injection, ip administered daily for 9 days measured on day 60; type: functional; conditions: route intraperitoneal; procedure, shortened: as §3
B16 [20] = assay: Antitumor activity against mouse B16 cells allografted in BDF1 mouse assessed as increase in life span at 0.3 mg/kg/injection, ip administered intermittently on days 1, 5 and 9 measured on day 60; type: functional; conditions: 1440 h, route intraperitoneal; procedure, shortened: as §3
B16 [21] = assay: Antitumor activity against mouse B16 cells allografted in BDF1 mouse assessed as increase in life span at 0.4 mg/kg/injection, ip administered as single dose measured on day 60; type: functional; conditions: 1440 h, route intraperitoneal; procedure, shortened: as §3

Cc1c2oc3c(C)ccc(C(=O)N[C@@H]4C(=O)N[C@H](C(C)C)C(=O)N5CCC[C@H]5C(=O)N(C)CC(=O)N(C)[C@@H](C(C)C)C(=O)O[C@@H]4C)c3nc-2c(C(=O)N[C@@H]2C(=O)N[C@H](C(C)C)C(=O)N3CCC[C@H]3C(=O)N(C)CC(=O)N(C)[C@@H](C(C)C)C(=O)O[C@@H]2C)c(N)c1=O [DACTINOMYCIN] (I: T[dV]P[Sar][NMeV] / II: T[dV]P[Sar][NMeV]; ester I:1-I:C, II:1-II:C; linker I:N-II:N via Actinocin(1to9))
Activity (Homo sapiens [1]): Active
Activity (Homo sapiens [2]): Active
Activity (Calf thymus DNA): Active
Activity [3]: Active
MIC (Bacillus subtilis): 0.09 µg/mL (≈ 0.0717 µM)
IC50 (Bacillus subtilis; read-out: ID50 (the source's name)): 0.05 µg/mL (≈ 0.0398 µM)
MIC (Staphylococcus aureus): 0.05 µg/mL (≈ 0.0398 µM)
MIC (Sarcina): 0.045 µg/mL (≈ 0.0358 µM)
MST (L1210 [4]): 13.6 days
MST (L1210 [5]): 14 days
MST (L1210 [6]): 12.6 days
ILS at 0.05 mg/kg (L1210 [7]): 42%
ILS at 0.3 mg/kg (L1210 [8]): 45%
ILS at 0.4 mg/kg (L1210 [9]): 31%
MST (P388 [10]): 28.5 days
MST (P388 [11]): 38 days
MST (P388 [12]): 22 days
ILS at 0.05 mg/kg (P388 [13]): 171%
ILS at 0.3 mg/kg (P388 [14]): 262%
ILS at 0.4 mg/kg (P388 [15]): 110%
MST (B16 [16]): 45 days
MST (B16 [17]): 41.5 days
MST (B16 [18]): 38.5 days
ILS at 0.025 mg/kg (B16 [19]): 61%
ILS at 0.3 mg/kg (B16 [20]): 48%
ILS at 0.4 mg/kg (B16 [21]): 38%
